Calls of active or inactive are those of the source. No cut-off for these calls is given here.
Tests used:
Format in all cases: cell-based
[1] = biological target: Transient receptor potential cation channel subfamily V member 1 (Homo sapiens) (UniProt Q8NER1); experiment: Activation of human TRPV1 expressed in BEAS-2B cells assessed as induction of calcium influx at 100 uM by fluro 4-AM dye-based fluorescence assay
Method in brief: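 TRPV1-overexpressing BEAS-2B cells are loaded with Fluo 4-Direct/LHC-9 at room temperature, washed into LHC-9 containing probenecid and Trypan Red, and incubated 30 min at 37 °C. Test solution is made at 3× in LHC9. Fluorescence is followed 1 min at 37 °C. Max ΔF/s relative to medium is expressed as % of the response to 10 μM capsaicin. Minimum triplicate.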

[2] = biological target: Transient receptor potential cation channel subfamily V member 4 (Homo sapiens) (UniProt Q9HBA0); experiment: Activation of human TRPV4 expressed in HEK293 cells assessed as induction of calcium influx at 100 uM by fluro 4-AM dye-based fluorescence assay
Method in brief: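 HEK-293 stable overexpressors on gelatin-coated plates are loaded with Fluo 4-AM (1 h, 37 °C), then given probenecid/Trypan Red LHC-9 and 30 min at 37 °C. Treatments are prepared at 3× in LHC9, with 1-min monitoring at 37 °C. Max ΔF/s versus medium only is given as % of the 30 nM GSK1016790A control. Three replicates minimum.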

[3] = biological target: Transient receptor potential cation channel subfamily M member 8 (Homo sapiens) (UniProt Q7Z2W7); experiment: Activation of human TRPM8 expressed in HEK293 cells assessed as induction of calcium influx at 100 uM by fluro 4-AM dye-based fluorescence assay
Method in brief: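 Uses the same HEK-293 stable-line culture and Fluo 4-AM loading (1 h, 37 °C), followed by the probenecid/Trypan Red LHC-9 wash and 30 min equilibration at 37 °C. Treatment is made at 3× in LHC9. Max ΔF/s is read over 1 min at 37 °C, normalized to medium-only and given as % of the 25 μM icilin control. Three or more replicates.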

[4] = biological target: T1, Transient receptor potential cation channel subfamily V member 3 (Homo sapiens) (UniProt Q8NET8); experiment: Activation of human TRPV3 expressed in HEK293 cells assessed as induction of calcium influx at 100 uM by fluro 4-AM dye-based fluorescence assay
T1 sequence (whole entry): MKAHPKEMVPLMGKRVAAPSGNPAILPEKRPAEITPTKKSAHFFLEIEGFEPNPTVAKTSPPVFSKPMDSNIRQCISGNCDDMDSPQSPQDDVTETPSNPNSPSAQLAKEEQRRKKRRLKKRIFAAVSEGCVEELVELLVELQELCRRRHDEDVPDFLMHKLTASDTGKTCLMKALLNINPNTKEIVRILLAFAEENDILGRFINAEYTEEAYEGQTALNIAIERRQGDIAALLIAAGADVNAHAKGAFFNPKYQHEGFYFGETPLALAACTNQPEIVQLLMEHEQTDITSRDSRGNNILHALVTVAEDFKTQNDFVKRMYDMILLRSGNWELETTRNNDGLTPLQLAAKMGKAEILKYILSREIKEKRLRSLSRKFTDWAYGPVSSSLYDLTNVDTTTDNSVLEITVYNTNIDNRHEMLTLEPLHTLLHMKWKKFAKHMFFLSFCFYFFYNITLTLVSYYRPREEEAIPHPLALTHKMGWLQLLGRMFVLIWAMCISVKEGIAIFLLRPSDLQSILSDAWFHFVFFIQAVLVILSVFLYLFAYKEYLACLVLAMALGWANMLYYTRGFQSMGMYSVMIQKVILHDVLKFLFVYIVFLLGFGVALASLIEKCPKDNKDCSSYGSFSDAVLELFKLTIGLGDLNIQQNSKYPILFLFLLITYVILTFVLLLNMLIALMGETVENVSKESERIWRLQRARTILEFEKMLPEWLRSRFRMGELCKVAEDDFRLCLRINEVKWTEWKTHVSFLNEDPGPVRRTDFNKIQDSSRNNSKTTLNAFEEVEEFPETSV
Method in brief: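 Confluent HEK-293 cells stably expressing the channel are dye-loaded 1 h at 37 °C, washed, and equilibrated 30 min at 37 °C in LHC-9 with 1 mM probenecid. Compounds are dosed at 3× in calcium assay buffer. The 1-min read at 37 °C gives max ΔF/s over medium, reported as % of the 300 μM carvacrol agonist control. At least three replicates.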

[5] = biological target: Transient receptor potential cation channel subfamily A member 1 (Homo sapiens, UniProt O75762); experiment: Activation of human TRPA1 expressed in HEK293 cells assessed as induction of calcium influx at 100 uM by fluro 4-AM dye-based fluorescence assay; conditions: hek293, 100 µM
Method in brief: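 Stable HEK-293 line grown to confluence on gelatin-coated wells (DMEM:F12, 5% FBS, geneticin 300 μg/mL). Cells loaded 1 h at 37 °C with Fluo 4-Direct/LHC-9, washed into LHC-9 with 1 mM probenecid and Trypan Red, then held 30 min at 37 °C. Compound added at 3× in calcium assay buffer. Fluorescence read 1 min at 37 °C as max ΔF/s versus medium only, expressed as % of 250 μM 2,4-ditert-butylphenol response. At least three replicates.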

Sequence of Transient receptor potential cation channel subfamily V member 4 (Homo sapiens) (Q9HBA0 whole entry): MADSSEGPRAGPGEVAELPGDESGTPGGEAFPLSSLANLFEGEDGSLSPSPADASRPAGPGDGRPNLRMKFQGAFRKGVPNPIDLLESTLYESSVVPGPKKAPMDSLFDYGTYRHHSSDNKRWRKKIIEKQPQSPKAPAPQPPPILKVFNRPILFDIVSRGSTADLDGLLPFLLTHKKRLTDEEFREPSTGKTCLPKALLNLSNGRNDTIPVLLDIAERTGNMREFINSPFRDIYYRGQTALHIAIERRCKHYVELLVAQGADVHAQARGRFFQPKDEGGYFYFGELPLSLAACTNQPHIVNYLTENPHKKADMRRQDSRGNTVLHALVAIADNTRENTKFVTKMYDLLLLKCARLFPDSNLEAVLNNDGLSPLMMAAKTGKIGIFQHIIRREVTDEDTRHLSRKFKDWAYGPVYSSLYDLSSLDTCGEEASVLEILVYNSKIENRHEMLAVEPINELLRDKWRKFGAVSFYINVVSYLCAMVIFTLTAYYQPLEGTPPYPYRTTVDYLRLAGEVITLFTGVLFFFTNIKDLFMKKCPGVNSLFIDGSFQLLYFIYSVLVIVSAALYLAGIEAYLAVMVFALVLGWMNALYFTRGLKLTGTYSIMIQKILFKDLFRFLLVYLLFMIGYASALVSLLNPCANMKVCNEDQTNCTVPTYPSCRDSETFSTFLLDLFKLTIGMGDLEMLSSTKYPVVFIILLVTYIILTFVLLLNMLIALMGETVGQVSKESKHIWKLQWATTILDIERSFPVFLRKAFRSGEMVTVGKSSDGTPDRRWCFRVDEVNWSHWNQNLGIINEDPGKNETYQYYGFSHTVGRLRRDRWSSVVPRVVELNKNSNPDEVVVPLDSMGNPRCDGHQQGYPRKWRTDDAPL
Sequence of Transient receptor potential cation channel subfamily A member 1 (O75762 whole entry): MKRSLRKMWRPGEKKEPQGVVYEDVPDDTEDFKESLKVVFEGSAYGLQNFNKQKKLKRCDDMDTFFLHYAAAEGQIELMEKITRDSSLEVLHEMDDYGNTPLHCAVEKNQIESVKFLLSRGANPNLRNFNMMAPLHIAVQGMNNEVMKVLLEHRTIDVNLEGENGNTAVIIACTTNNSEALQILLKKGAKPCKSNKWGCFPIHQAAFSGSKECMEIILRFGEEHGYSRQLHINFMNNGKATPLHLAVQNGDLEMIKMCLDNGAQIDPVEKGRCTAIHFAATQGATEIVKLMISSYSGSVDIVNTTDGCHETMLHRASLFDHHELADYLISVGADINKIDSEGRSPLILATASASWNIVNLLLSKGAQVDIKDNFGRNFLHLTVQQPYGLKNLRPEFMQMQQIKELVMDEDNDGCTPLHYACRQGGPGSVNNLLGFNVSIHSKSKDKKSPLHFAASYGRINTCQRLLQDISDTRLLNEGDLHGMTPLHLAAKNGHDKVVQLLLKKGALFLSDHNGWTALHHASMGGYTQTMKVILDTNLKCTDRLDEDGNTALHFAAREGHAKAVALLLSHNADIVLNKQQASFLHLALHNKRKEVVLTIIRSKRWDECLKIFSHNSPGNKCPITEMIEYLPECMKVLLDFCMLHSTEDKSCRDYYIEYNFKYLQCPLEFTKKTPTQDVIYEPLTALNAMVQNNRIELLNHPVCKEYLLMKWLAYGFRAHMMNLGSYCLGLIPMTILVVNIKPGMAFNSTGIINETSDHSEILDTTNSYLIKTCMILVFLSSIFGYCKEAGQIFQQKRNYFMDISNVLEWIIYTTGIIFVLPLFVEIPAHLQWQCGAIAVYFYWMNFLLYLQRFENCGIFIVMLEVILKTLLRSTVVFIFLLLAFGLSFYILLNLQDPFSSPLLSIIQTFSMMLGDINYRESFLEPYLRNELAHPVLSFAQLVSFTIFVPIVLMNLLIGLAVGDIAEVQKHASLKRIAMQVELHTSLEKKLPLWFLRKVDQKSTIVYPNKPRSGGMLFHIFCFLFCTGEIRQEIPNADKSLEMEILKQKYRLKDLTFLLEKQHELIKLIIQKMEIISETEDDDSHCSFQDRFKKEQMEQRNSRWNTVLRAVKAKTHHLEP
Sequence of Transient receptor potential cation channel subfamily M member 8 (Homo sapiens) (Q7Z2W7 whole entry, looked up): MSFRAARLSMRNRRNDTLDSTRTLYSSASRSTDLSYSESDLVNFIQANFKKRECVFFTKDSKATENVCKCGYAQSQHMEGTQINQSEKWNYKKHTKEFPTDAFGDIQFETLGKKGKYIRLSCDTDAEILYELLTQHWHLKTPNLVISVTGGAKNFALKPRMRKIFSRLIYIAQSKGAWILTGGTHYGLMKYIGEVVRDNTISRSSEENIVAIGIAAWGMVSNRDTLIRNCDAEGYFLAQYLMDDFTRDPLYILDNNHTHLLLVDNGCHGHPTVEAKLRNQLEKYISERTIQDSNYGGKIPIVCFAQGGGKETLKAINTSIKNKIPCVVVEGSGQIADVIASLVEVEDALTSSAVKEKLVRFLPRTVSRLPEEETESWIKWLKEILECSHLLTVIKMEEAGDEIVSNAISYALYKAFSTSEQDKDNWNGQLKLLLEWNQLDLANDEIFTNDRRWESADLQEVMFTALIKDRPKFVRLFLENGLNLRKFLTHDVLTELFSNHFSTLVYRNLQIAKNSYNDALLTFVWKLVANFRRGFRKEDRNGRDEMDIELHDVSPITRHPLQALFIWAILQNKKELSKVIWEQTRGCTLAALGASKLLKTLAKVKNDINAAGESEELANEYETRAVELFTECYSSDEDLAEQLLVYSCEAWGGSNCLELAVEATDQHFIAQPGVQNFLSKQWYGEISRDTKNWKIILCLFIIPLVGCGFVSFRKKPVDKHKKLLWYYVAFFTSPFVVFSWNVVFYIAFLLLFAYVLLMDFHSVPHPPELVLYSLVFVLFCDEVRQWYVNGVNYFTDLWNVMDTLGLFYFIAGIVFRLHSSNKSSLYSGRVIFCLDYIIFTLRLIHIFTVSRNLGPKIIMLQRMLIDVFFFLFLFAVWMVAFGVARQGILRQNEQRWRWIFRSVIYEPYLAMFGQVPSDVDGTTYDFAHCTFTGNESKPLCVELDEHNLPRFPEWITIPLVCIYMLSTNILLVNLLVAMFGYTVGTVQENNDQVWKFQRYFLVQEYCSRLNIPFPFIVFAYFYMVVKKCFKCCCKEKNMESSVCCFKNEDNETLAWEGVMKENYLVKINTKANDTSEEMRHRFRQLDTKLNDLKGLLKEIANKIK
Sequence of Transient receptor potential cation channel subfamily V member 1 (Homo sapiens) (Q8NER1 whole entry): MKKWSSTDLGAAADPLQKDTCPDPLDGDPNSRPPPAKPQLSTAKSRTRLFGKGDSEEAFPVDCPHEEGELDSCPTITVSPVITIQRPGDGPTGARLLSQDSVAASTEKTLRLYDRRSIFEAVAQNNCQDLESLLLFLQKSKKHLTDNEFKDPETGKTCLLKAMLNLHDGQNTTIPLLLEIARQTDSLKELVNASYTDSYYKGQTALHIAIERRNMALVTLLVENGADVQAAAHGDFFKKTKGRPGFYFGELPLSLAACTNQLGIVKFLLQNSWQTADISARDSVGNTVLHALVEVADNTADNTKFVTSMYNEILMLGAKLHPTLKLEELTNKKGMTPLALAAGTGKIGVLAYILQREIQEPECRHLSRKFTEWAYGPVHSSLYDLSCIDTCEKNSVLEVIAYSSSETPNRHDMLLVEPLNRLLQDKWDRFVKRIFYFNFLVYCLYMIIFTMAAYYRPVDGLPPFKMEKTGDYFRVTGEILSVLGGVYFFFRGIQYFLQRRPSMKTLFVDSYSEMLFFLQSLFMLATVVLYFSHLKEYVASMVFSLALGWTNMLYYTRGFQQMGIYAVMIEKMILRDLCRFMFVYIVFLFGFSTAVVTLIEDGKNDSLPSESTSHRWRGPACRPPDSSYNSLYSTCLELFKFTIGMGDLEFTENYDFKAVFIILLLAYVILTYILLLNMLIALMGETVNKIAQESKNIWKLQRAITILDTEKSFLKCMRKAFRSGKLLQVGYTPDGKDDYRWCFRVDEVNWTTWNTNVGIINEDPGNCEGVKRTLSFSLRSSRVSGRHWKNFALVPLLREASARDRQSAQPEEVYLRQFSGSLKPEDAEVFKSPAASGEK

| Activity [1] | Activity [2] | Activity [3] | Activity [4] | Activity [5] | SMILES |
| --- | --- | --- | --- | --- | --- |
| inactive | inactive | Active | inactive | Active | CC(C)C[C@@H]1NC(=O)[C@@H](CC(C)C)OC(=O)CCNC(=O)[C@H](Cc2ccccc2)NC(=O)[C@H](CC(C)C)OC1=O |
| inactive | inactive | Active | inactive | Active | CC(C)C[C@@H]1NC(=O)[C@@H](CC(C)C)OC(=O)CCNC(=O)[C@H](Cc2ccc(O)cc2)NC(=O)[C@H](CC(C)C)OC1=O |

Reference: ChEMBL document CHEMBL4052592, “Identification of Cyclic Depsipeptides and Their Dedicated Synthetase from Hapsidospora irregularis” (J Nat Prod, 2017)
